Laboratory results from ChEMBL document CHEMBL1145084, “Polymer-assisted solution-phase library synthesis and crystal structure of alpha-ketothiazoles as tissue factor VIIa inhibitors” (J Med Chem, 2003).

What was measured:
[1] = molecular target: Thrombin and coagulation factor VII (Homo sapiens) (UniProt P00734+P08709); test: Selectivity for coagulation factor VIIa over thrombin IIa.; format: protein assay
Coagulation factor VII = molecular target: T1, Coagulation factor VII (Homo sapiens, UniProt P08709); test: Inhibitory activity against tissue coagulation factor VII.
T1 sequence (P08709 whole entry): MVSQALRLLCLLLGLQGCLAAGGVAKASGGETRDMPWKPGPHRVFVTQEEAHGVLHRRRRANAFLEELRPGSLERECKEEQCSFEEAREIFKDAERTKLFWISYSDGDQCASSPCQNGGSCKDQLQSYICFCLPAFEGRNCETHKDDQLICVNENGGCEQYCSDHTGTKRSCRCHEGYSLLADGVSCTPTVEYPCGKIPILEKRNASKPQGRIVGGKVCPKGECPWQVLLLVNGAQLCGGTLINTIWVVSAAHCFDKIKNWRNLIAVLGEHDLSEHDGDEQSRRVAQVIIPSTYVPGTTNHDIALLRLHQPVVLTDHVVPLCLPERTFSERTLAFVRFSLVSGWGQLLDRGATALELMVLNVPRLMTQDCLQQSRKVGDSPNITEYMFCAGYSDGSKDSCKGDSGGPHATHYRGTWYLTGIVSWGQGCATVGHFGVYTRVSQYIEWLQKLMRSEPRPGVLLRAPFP
In short: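 Complex of recombinant soluble tissue factor (100 nM) and recombinant human Factor VIIa (2 nM). Substrate N-methylsulfonyl-D-Phe-Gly-Arg-p-nitroaniline at 0.4 mM in 5 mM CaCl2, 50 mM Tris-HCl pH 8.0, 100 mM NaCl, 0.1% BSA. Background A405 read first; after 60 min at room temperature, hydrolysis rate read at 405 nm. Duplicates at seven concentrations; IC50 is the duplicate average.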

Coagulation factor X = Coagulation factor X (Homo sapiens, UniProt P00742); test: Inhibitory activity against coagulation factor X.
In short: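 Human Factor Xa (0.3 nM) with chromogenic substrate S-2765 (0.15 mM) in 50 mM Tris-HCl pH 8.0, 100 mM NaCl, 0.1% BSA. A405 background read taken at once, then 60 min at room temperature, then p-nitroaniline release rate at 405 nm. Duplicates at seven concentrations; % inhibition versus control; IC50 from four-parameter logistic fit, averaged over the duplicates.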

Prothrombin = Prothrombin (Homo sapiens, UniProt P00734); test: Inhibitory activity against thrombin (IIa).
In short: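 Human thrombin (0.28 nM) with H-D-Phe-Pip-Arg-p-nitroaniline (0.06 mM) in 50 mM Tris-HCl pH 8.0, 100 mM NaCl, 0.1% BSA. Immediate background read at 405 nm, then 60 min at room temperature before measuring p-nitroaniline release rate at 405 nm. Seven concentrations in duplicate; % inhibition versus control; IC50 by four-parameter logistic regression.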

Chain of Coagulation factor X (P00742 41-179 limits assumed): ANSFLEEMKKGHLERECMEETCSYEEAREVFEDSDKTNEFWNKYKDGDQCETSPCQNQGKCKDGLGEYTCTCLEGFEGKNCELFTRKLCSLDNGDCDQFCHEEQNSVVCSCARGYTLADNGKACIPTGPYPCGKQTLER
Chain of Coagulation factor X (P00742 235-488 limits assumed): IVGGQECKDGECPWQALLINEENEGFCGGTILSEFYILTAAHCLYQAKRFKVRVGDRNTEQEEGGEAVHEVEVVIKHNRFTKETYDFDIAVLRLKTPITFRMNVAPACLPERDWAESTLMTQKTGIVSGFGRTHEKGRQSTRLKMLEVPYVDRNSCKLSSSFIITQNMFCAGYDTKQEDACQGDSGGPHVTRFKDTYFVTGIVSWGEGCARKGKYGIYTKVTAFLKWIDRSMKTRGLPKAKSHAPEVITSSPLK

SMILES | Selectivity [1] | IC50 (Coagulation factor VII) [nM] | IC50 (Coagulation factor X) [nM] | IC50 (Prothrombin) [nM]
CC(C)(C)C[C@H](NC(=O)[C@@H](Cc1ccccc1)NS(=O)(=O)Cc1ccccc1)C(=O)N[C@@H](CCCNC(=N)N)C(=O)c1nccs1 | – | 700 | 1030 | 440
CC(=O)Nc1ccc(C[C@H](NC(=O)[C@@H](Cc2ccccc2)NS(=O)(=O)Cc2ccccc2)C(=O)N[C@@H](CCCNC(=N)N)C(=O)c2nccs2)cc1 | – | 570 | 300 | 4590
CC(C)(C)C[C@H](NC(=O)[C@@H](Cc1ccccc1)NS(=O)(=O)Cc1ccccc1)C(=O)N[C@@H](CCCN=C(N)N)C(=O)c1nccs1 | 0.6 | – | – | –
CS(=O)(=O)CC[C@H](NC(=O)[C@@H](Cc1ccccc1)NS(=O)(=O)Cc1ccccc1)C(=O)N[C@@H](CCCN=C(N)N)C(=O)c1nccs1 | 1 | 13700 | 2000 | 12900
CN(C)CCCC[C@H](NC(=O)[C@@H](Cc1ccccc1)NS(=O)(=O)Cc1ccccc1)C(=O)N[C@@H](CCCN=C(N)N)C(=O)c1nccs1 | 5 | – | – | –
N=C(N)NCCC[C@H](NC(=O)[C@H](CC(N)=O)NC(=O)[C@@H](Cc1ccccc1)NS(=O)(=O)Cc1ccccc1)C(=O)c1nccs1 | 58 | – | – | –
NC(N)=NCCC[C@H](NC(=O)[C@H](Cc1ccc([N+](=O)[O-])cc1)NC(=O)[C@@H](Cc1ccccc1)NS(=O)(=O)Cc1ccccc1)C(=O)c1nccs1 | – | 5880 | 2180 | > 30000
N=C(N)NCCC[C@H](NC(=O)[C@H](Cc1ccc([N+](=O)[O-])cc1)NC(=O)[C@@H](Cc1ccccc1)NS(=O)(=O)Cc1ccccc1)C(=O)c1nccs1 | > 5 | – | – | –
CN(C)CCCC[C@H](NC(=O)[C@@H](Cc1ccccc1)NS(=O)(=O)Cc1ccccc1)C(=O)N[C@@H](CCCNC(=N)N)C(=O)c1nccs1 | – | 2820 | 1700 | 15400
N=C(N)NCCC[C@H](NC(=O)[C@H](CC1CCCCC1)NC(=O)[C@@H](Cc1ccccc1)NS(=O)(=O)Cc1ccccc1)C(=O)c1nccs1 | 7 | 3300 | 2700 | 24200
Cc1ccc(C[C@H](NC(=O)[C@@H](Cc2ccccc2)NS(=O)(=O)Cc2ccccc2)C(=O)N[C@@H](CCCN=C(N)N)C(=O)c2nccs2)cc1 | 6 | 1290 | 570 | 7480
Cc1cccc(C[C@H](NC(=O)[C@@H](Cc2ccccc2)NS(=O)(=O)Cc2ccccc2)C(=O)N[C@@H](CCCN=C(N)N)C(=O)c2nccs2)c1 | 71 | – | – | –
N=C(N)NCCC[C@H](NC(=O)[C@H](Cc1cccc(C(F)(F)F)c1)NC(=O)[C@@H](Cc1ccccc1)NS(=O)(=O)Cc1ccccc1)C(=O)c1nccs1 | 106 | – | – | –
N=C(N)NCCC[C@H](NC(=O)[C@H](CO)NC(=O)[C@@H](Cc1ccccc1)NS(=O)(=O)Cc1ccccc1)C(=O)c1nccs1 | 0.4 | 110 | 240 | 40
N=C(N)NCCC[C@H](NC(=O)[C@H](Cc1cn(Cc2ccccc2)cn1)NC(=O)[C@@H](Cc1ccccc1)NS(=O)(=O)Cc1ccccc1)C(=O)c1nccs1 | 1 | 9970 | 2400 | 9920
N=C(N)NCCC[C@H](NC(=O)[C@H](CC(=O)OC1CCCCC1)NC(=O)[C@@H](Cc1ccccc1)NS(=O)(=O)Cc1ccccc1)C(=O)c1nccs1 | 2 | 3180 | 1250 | 4990
N=C(N)NCCC[C@H](NC(=O)[C@H](Cc1cc(F)c(F)c(F)c1)NC(=O)[C@@H](Cc1ccccc1)NS(=O)(=O)Cc1ccccc1)C(=O)c1nccs1 | – | 200 | 250 | –
N=C(N)NCCC[C@H](NC(=O)[C@H](Cc1cc(F)cc(F)c1)NC(=O)[C@@H](Cc1ccccc1)NS(=O)(=O)Cc1ccccc1)C(=O)c1nccs1 | 36 | 190 | 180 | 6820
N=C(N)NCCC[C@H](NC(=O)[C@H](CC1CC1)NC(=O)[C@@H](Cc1ccccc1)NS(=O)(=O)Cc1ccccc1)C(=O)c1nccs1 | 11 | 820 | 2120 | 9200
Cc1ccccc1C[C@H](NC(=O)[C@@H](Cc1ccccc1)NS(=O)(=O)Cc1ccccc1)C(=O)N[C@@H](CCCN=C(N)N)C(=O)c1nccs1 | 90 | – | – | –
N#CC[C@H](NC(=O)[C@@H](Cc1ccccc1)NS(=O)(=O)Cc1ccccc1)C(=O)N[C@@H](CCCNC(=N)N)C(=O)c1nccs1 | 69 | – | – | –
CC(=O)Nc1ccc(C[C@H](NC(=O)[C@@H](Cc2ccccc2)NS(=O)(=O)Cc2ccccc2)C(=O)N[C@@H](CCCN=C(N)N)C(=O)c2nccs2)cc1 | 8 | – | – | –
CC[C@@H](C)[C@H](NC(=O)[C@@H](Cc1ccccc1)NS(=O)(=O)Cc1ccccc1)C(=O)N[C@@H](CCCN=C(N)N)C(=O)c1nccs1 | 64 | – | – | –

Second part, the compound after the results:

Selectivity [1] | IC50 (Coagulation factor VII) [nM] | IC50 (Coagulation factor X) [nM] | IC50 (Prothrombin) [nM] | SMILES
1 | 1950 | 770 | 2400 | N=C(N)NCCC[C@H](NC(=O)[C@H](Cc1ccc2ccccc2c1)NC(=O)[C@@H](Cc1ccccc1)NS(=O)(=O)Cc1ccccc1)C(=O)c1nccs1
> 5 | 5600 | 1800 | > 30000 | N=C(N)NCCC[C@H](NC(=O)[C@H](Cc1cccc2ccccc12)NC(=O)[C@@H](Cc1ccccc1)NS(=O)(=O)Cc1ccccc1)C(=O)c1nccs1
147 | – | – | – | N#Cc1ccc(C[C@H](NC(=O)[C@@H](Cc2ccccc2)NS(=O)(=O)Cc2ccccc2)C(=O)N[C@@H](CCCNC(=N)N)C(=O)c2nccs2)cc1
95 | – | – | – | N=C(N)NCCC[C@H](NC(=O)[C@H](Cc1ccccc1)NC(=O)[C@@H](Cc1ccccc1)NS(=O)(=O)Cc1ccccc1)C(=O)c1nccs1
1 | 1830 | 1070 | 1680 | N=C(N)NCCC[C@H](NC(=O)[C@H](Cc1cccc(-c2ccccc2)c1)NC(=O)[C@@H](Cc1ccccc1)NS(=O)(=O)Cc1ccccc1)C(=O)c1nccs1
500 | – | – | – | N=C(N)NCCC[C@H](NC(=O)[C@H](Cc1cccnc1)NC(=O)[C@@H](Cc1ccccc1)NS(=O)(=O)Cc1ccccc1)C(=O)c1nccs1
3 | 500 | 150 | 15400 | N=C(N)NCCC[C@H](NC(=O)[C@H](Cc1csc2ccccc12)NC(=O)[C@@H](Cc1ccccc1)NS(=O)(=O)Cc1ccccc1)C(=O)c1nccs1
70 | – | – | – | N=C(N)NCCC[C@H](NC(=O)[C@H](Cc1ccc(F)c(F)c1)NC(=O)[C@@H](Cc1ccccc1)NS(=O)(=O)Cc1ccccc1)C(=O)c1nccs1
4 | 760 | 380 | 3190 | N=C(N)NCCC[C@H](NC(=O)[C@H](Cc1ccc(Br)cc1)NC(=O)[C@@H](Cc1ccccc1)NS(=O)(=O)Cc1ccccc1)C(=O)c1nccs1
6 | 1530 | 310 | 9890 | N=C(N)NCCC[C@H](NC(=O)[C@H](COCc1ccccc1)NC(=O)[C@@H](Cc1ccccc1)NS(=O)(=O)Cc1ccccc1)C(=O)c1nccs1
1 | 17800 | 3140 | 11200 | N=C(N)NCCC[C@H](NC(=O)[C@H](Cc1ccc(-c2ccccc2)cc1)NC(=O)[C@@H](Cc1ccccc1)NS(=O)(=O)Cc1ccccc1)C(=O)c1nccs1
19 | 170 | 185 | 3150 | N=C(N)NCCC[C@H](NC(=O)[C@H](Cc1ccc(F)cc1)NC(=O)[C@@H](Cc1ccccc1)NS(=O)(=O)Cc1ccccc1)C(=O)c1nccs1
5 | 680 | 610 | 3420 | N=C(N)NCCC[C@H](NC(=O)[C@H](Cc1ccc(Cl)cc1)NC(=O)[C@@H](Cc1ccccc1)NS(=O)(=O)Cc1ccccc1)C(=O)c1nccs1
> 333 | – | – | – | N=C(N)NCCC[C@H](NC(=O)[C@H](Cc1ccccc1F)NC(=O)[C@@H](Cc1ccccc1)NS(=O)(=O)Cc1ccccc1)C(=O)c1nccs1
4 | 1560 | 500 | 6300 | N=C(N)NCCC[C@H](NC(=O)[C@H](Cc1ccc(I)cc1)NC(=O)[C@@H](Cc1ccccc1)NS(=O)(=O)Cc1ccccc1)C(=O)c1nccs1
75 | – | – | – | N=C(N)NCCC[C@H](NC(=O)[C@H](Cc1cccc(F)c1)NC(=O)[C@@H](Cc1ccccc1)NS(=O)(=O)Cc1ccccc1)C(=O)c1nccs1
63 | – | – | – | N=C(N)NCCC[C@H](NC(=O)[C@H](Cc1cccc(Cl)c1)NC(=O)[C@@H](Cc1ccccc1)NS(=O)(=O)Cc1ccccc1)C(=O)c1nccs1
